Measurements: ChEMBL document CHEMBL1687720 (Antimicrob Agents Chemother, 2009)

What was measured:
A549 [1] = test: Cytotoxicity against human A549 cells after 24 hrs by Trypan blue assay; settings: a549, 24 h
A549 [2] = test: Effect on glutathione peroxidase expression in human A549 cells assessed as transcript level at 5 µM after 24 hrs by RT-qPCR analysis relative to untreated control
Plasmodium berghei = test: Antimalarial activity against Plasmodium berghei infected in mouse assessed as reduction in parasite load at 10 mg/kg for 4 days treated postinfection measured on day 9; type: functional; set-up: scale not given: the % may be the effect or the level left
In short: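 Murine P. berghei model; compound given subcutaneously at 10 mg/kg for 4 days postinfection; parasitemia compared with untreated controls (n = 13 per group) on days 4, 7 and 9; significance by Fisher's exact test.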

A549 [3] = test: Effect on glutathione peroxidase expression in human A549 cells assessed as transcript level at 158 nM after 24 hrs by RT-qPCR analysis relative to untreated control; type: functional; settings: in the assay text read “158 µM” for “158 nM”
In short: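 A549 cells are seeded at 2.5 × 10^5 per 25-cm2 well. At 40–45% confluence they are treated for 24 h with 166 or 662 μM, 158 or 315 μM, or 5 or 24 μM compound; controls receive <5% DMSO. Total RNA is DNase-treated and qRT-PCR is run in quadruplicate. Values are normalized to GAPDH and given as % of untreated control.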

| SMILES | Activity (A549 [1]) | Activity (A549 [2]) | Activity (Plasmodium berghei) | Activity (A549 [3]) |
| --- | --- | --- | --- | --- |
| O=c1oc2c(O)c(O)c(O)c3c(=O)oc4c(O)c(O)c(O)c1c4c23 [CORULEOELLAGIC ACID] | Non-toxic | 51% | 50% | – |
| O=c1oc2c(O)c(O)c(O)c3c(=O)oc4c(O)c(O)cc1c4c23 [FLAVELLAGIC ACID] | – | – | – | 107% |
